Calls of active or inactive are those of the source. No cut-off for these calls is given here.
Tests used:
[1] = Cytotoxicity against human MRC5 cells after 72 hrs by XTT assay; type: cell-based
In short: (§1)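 Cells were grown as monolayers in DMEM with 10% FBS, penicillin, streptomycin and amphotericin at 37 °C and 5% CO2. Plating was 5×10³ cells/well, with treatment for 72 h in 10% FBS medium, a medium change, then another day. XTT (1 mg/mL) plus PMS in serum-free medium was added for 4 h at 37 °C and read at 492 nm. Growth was taken as % of control (mean of n = 3). GI50 was taken from the linear portion of the curve as the 50% absorbance reduction.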

[2] = Antiproliferative activity against human H1299 cells after 72 hrs by XTT assay; type: functional; details: NCI-H1299, 72 h; in short: as §1
[3] = Antiproliferative activity against human HepG2(2.2.1) cells after 72 hrs by XTT assay; type: functional; details: HepG2, 72 h; in short: as §1
[4] = Antiproliferative activity against human Hep3B cells after 72 hrs by XTT assay; type: functional, Hep 3B2; in short: as §1
HepG2 = experiment: Antiproliferative activity against human HepG2 cells after 72 hrs by XTT assay; type: functional; details: HepG2, 72 h; in short: as §1
A549 [5] = experiment: Antiproliferative activity against human A549 cells after 72 hrs by XTT assay; type: functional; details: A549, 72 h; in short: as §1
A549 [6] = experiment: Cell cycle arrest in human A549 cells assessed as accumulation at G1 phase at 10.0 uM after 24 hrs by flow cytometry; type: functional
In short: (§2)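 A549 cells were exposed to DMSO or compound at 0.1, 1.0, 5.0 or 10.0 µM for 24 h. Cells were harvested, rinsed in PBS, fixed in 70% ethanol and stored at −20 °C. Staining used propidium iodide solution with 0.2 mg/mL RNase and 0.1% Triton X-100, at least 30 min at room temperature in the dark. Cell-cycle phases were read by flow cytometry.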

A549 [7] = experiment: Cell cycle arrest in human A549 cells assessed as accumulation at subG1 phase at 1.0 uM after 24 hrs by flow cytometry; type: functional; in short: as §2
A549 [8] = experiment: Cell cycle arrest in human A549 cells assessed as accumulation at G2/M phase at 1.0 uM after 24 hrs by flow cytometry; type: functional; in short: as §2
A549 [9] = experiment: Cell cycle arrest in human A549 cells assessed as accumulation at G1 phase at 1.0 uM after 24 hrs by flow cytometry; type: functional; in short: as §2
A549 [10] = experiment: Cell cycle arrest in human A549 cells assessed as accumulation at subG1 phase at 10.0 uM after 24 hrs by flow cytometry; type: functional; in short: as §2
A549 [11] = experiment: Cell cycle arrest in human A549 cells assessed as accumulation at subG1 phase at 5.0 uM after 24 hrs by flow cytometry; type: functional; in short: as §2
A549 [12] = experiment: Cell cycle arrest in human A549 cells assessed as accumulation at S phase at 10.0 uM after 24 hrs by flow cytometry; type: functional; in short: as §2
A549 [13] = experiment: Cell cycle arrest in human A549 cells assessed as accumulation at G1 phase at 5.0 uM after 24 hrs by flow cytometry; type: functional; in short: as §2
A549 [14] = experiment: Cell cycle arrest in human A549 cells assessed as accumulation at G2/M phase at 10.0 uM after 24 hrs by flow cytometry; type: functional; in short: as §2
A549 [15] = experiment: Cell cycle arrest in human A549 cells assessed as accumulation at S phase at 5.0 uM after 24 hrs by flow cytometry; type: functional; in short: as §2
A549 [16] = experiment: Cell cycle arrest in human A549 cells assessed as accumulation at S phase at 1.0 uM after 24 hrs by flow cytometry; type: functional; in short: as §2
A549 [17] = experiment: Cell cycle arrest in human A549 cells assessed as accumulation at G2/M phase at 5.0 uM after 24 hrs by flow cytometry; type: functional; in short: as §2
A549 [18] = experiment: Induction of apoptosis in human A549 cells assessed as microtubule network damage at 10.0 uM after 24 hrs by immunofluorescence; type: functional, cell-based
In short: (§3)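 A549 cells on cover glasses were treated for 24 h, then fixed in 4% paraformaldehyde for 1 h. Glycine-PBS wash, then permeabilization with 2% FBS and 0.4% Triton X-100 for 15 min. Cells were stained with anti-β-tubulin monoclonal (1:1000, 4 °C overnight), then FITC anti-mouse IgG (1:200, 1 h, room temperature). DAPI was added for nuclei, and imaging was by confocal laser scanning microscopy.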

A549 [19] = experiment: Cell cycle arrest in human A549 cells assessed as accumulation at subG1 phase at 0.1 uM after 24 hrs by flow cytometry; type: functional; in short: as §2
A549 [20] = experiment: Induction of apoptosis in human A549 cells assessed as PARP cleavage after 24 hrs by Western blot; type: functional, cell-based
In short: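 Exponentially growing A549 cells were treated for 24 h, then lysed on ice for 30 min in Tris pH 7.5/NP-40 buffer with protease and phosphatase inhibitors. Protein was measured by Bradford, and 20 µg was resolved on 10% SDS–PAGE and transferred to PVDF. Blots were blocked in 5% milk, probed with anti-PARP (1:1000, 2 h) then HRP anti-rabbit (1:5000, 30 min), and reprobed for β-actin as a loading check.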

A549 [21] = experiment: Cell cycle arrest in human A549 cells assessed as accumulation at G1 phase at 0.1 uM after 24 hrs by flow cytometry; type: functional; in short: as §2
A549 [22] = experiment: Cell cycle arrest in human A549 cells assessed as accumulation at G2/M phase at 0.1 uM after 24 hrs by flow cytometry; type: functional; in short: as §2
A549 [23] = experiment: Induction of apoptosis in human A549 cells assessed as DNA fragmentation after 24 hrs by agarose gel electrophoresis; type: functional, cell-based
In short: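 A549 cells were treated at 1.0, 5.0 or 10.0 µM for 24 h and washed in PBS. Total genomic DNA was isolated with a kit and run on a 2.0% agarose gel in 1× TAE at 100 V.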

A549 [24] = experiment: Cell cycle arrest in human A549 cells assessed as accumulation at S phase at 0.1 uM after 24 hrs by flow cytometry; type: functional; in short: as §2
A549 [25] = experiment: Induction of apoptosis in human A549 cells assessed as shrinkage in microtubule network at 1.0 uM after 24 hrs by immunofluorescence; type: functional, cell-based; in short: as §3
A549 [26] = experiment: Induction of apoptosis in human A549 cells assessed as morphological changes after 24 hrs by fluorescence microscopy; type: functional, cell-based
In short: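 A549 cells were treated with DMSO or compound at 1, 5 or 10 µM for 24 h at 37 °C, then photographed under a microscope.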

A549 [27] = experiment: Induction of apoptosis in human A549 cells assessed as apoptotic bodies after 24 hrs by fluorescence microscopy; type: functional, cell-based; in short: as §3

| SMILES | GI50 at 72 h [1] [µM] | GI50 [2] [µM] | GI50 [3] [µM] | GI50 [4] [µM] | GI50 (HepG2) [µM] | GI50 (A549 [5]) [µM] | other results |
| --- | --- | --- | --- | --- | --- | --- | --- |
| O=C1c2cc(O)ccc2-c2c(-c3ccc(O)cc3)nc3ccccc3c21 | > 10 | > 10 | > 10 | > 10 | 9.12 | > 10 |  |
| COc1ccc(-c2nc3ccc(F)cc3c3c2-c2ccc(OC)cc2C3=O)cc1 | > 10 | 6.44 | > 10 | > 10 | > 10 | > 10 |  |
| O=C1c2cc(O)ccc2-c2c(-c3ccc(OCCN4CCCC4)cc3)nc3ccc(F)cc3c21 | 6.02 | 5.25 | 5.69 | 6.34 | 6.1 | 6.63 |  |
| COc1ccc(-c2nc3ccc(OC)cc3c3c2-c2ccc(OC)cc2C3=O)cc1 | 10.2 | 7.84 | > 10 | 12.5 | > 10 | > 10 | Activity (A549 [6]): 76.9%; Activity (A549 [7]): 0.9%; Activity (A549 [8]): 8.6%; Activity (A549 [9]): 78.2%; Activity (A549 [10]): 1%; Activity (A549 [11]): 1%; Activity (A549 [12]): 14.7%; Activity (A549 [13]): 77.9%; Activity (A549 [14]): 8.4%; Activity (A549 [15]): 14.3%; Activity (A549 [16]): 13.2%; Activity (A549 [17]): 7.8% |
| O=C1c2cc(O)ccc2-c2c(-c3ccc(OCCN4CCCCC4)cc3)nc3ccccc3c21 | 3.1 | 6.55 | 6.4 | 5.4 | 4.3 | 5.06 |  |
| CCc1c2c(nc3ccc(OC(=O)N4CCC(N5CCCCC5)CC4)cc13)-c1cc3c(c(=O)n1C2)COC(=O)[C@]3(O)CC [IRINOTECAN] | 77.5 | > 10 | > 10 | 4.73 | 5.94 | > 10 |  |
| CN(C)CCCOc1ccc(-c2nc3ccc(F)cc3c3c2-c2ccc(OCCCN(C)C)cc2C3=O)cc1 | 1.86 | 0.72 | 0.59 | 0.67 | 0.61 | 3.67 |  |
| CC[C@@]1(O)C(=O)OCc2c1cc1n(c2=O)Cc2cc3c(CN(C)C)c(O)ccc3nc2-1 [TOPOTECAN] | 4.25 | > 10 | 4.95 | 0.22 | 3.83 | 5.98 |  |
| COc1ccc(-c2nc3ccccc3c3c2-c2ccc(OC)cc2C3=O)cc1 | > 10 | > 10 | > 10 | > 10 | > 10 | > 10 |  |
| O=C1c2cc(OCCN3CCCCC3)ccc2-c2c(-c3ccc(OCCN4CCCCC4)cc3)nc3ccc(F)cc3c21 | 4.52 | 0.79 | 3 | 0.66 | 2.82 | 6.24 |  |
| CN(C)CCCOc1ccc(-c2nc3ccc(F)cc3c3c2-c2ccc(O)cc2C3=O)cc1 | 4.75 | 6.13 | 5.62 | 6.72 | 5.92 | 6.35 |  |
| O=C1c2cc(OCCN3CCCC3)ccc2-c2c(-c3ccc(OCCN4CCCC4)cc3)nc3ccc(F)cc3c21 | 5.15 | 4.3 | 6.11 | 6.24 | 4.92 | 6.23 |  |
| O=C1c2cc(O)ccc2-c2c(-c3ccc(O)cc3)nc3ccc(F)cc3c21 | > 10 | 5.88 | > 10 | 9.01 | > 10 | > 10 |  |
| CN(C)CCCOc1ccc(-c2nc3ccc(OCCCN(C)C)cc3c3c2-c2ccc(OCCCN(C)C)cc2C3=O)cc1 | 6.2 | 5.18 | 4.25 | 4.44 | 0.6 | 0.68 | Activity (A549 [7]): 2%; Activity (A549 [8]): 11%; Activity (A549 [18]): Active; Activity (A549 [9]): 75%; Activity (A549 [19]): 1.5%; Activity (A549 [20]): Dose-dependent effect; Activity (A549 [11]): 17.1%; Activity (A549 [21]): 73.9%; Activity (A549 [22]): 9.8%; Activity (A549 [13]): 71.9%; Activity (A549 [23]): Active; Activity (A549 [24]): 16.3%; Activity (A549 [15]): 12.3%; Activity (A549 [16]): 13.6%; Activity (A549 [25]): Active; Activity (A549 [26]): Active; Activity (A549 [27]): Active; Activity (A549 [17]): 15.8% |
| O=C1c2cc(OCCN3CCCCC3)ccc2-c2c(-c3ccc(OCCN4CCCCC4)cc3)nc3ccc(OCCN4CCCCC4)cc3c21 | 4.64 | 6.26 | 6.07 | 5.02 | 0.7 | 0.81 |  |
| O=C1c2cc(OCCN3CCCC3)ccc2-c2c(-c3ccc(OCCN4CCCC4)cc3)nc3ccc(OCCN4CCCC4)cc3c21 | 0.71 | 0.37 | 3.44 | 1.73 | 0.62 | 0.67 |  |
| O=C1c2cc(O)ccc2-c2c(-c3ccc(O)cc3)nc3ccc(O)cc3c21 | 10.3 | 10.4 | 6.61 | 12.2 | 5.51 | 4.98 |  |
| CN(C)CCCOc1ccc(-c2nc3ccccc3c3c2-c2ccc(OCCCN(C)C)cc2C3=O)cc1 | 3.68 | 5.35 | 5.39 | 3.05 | 4.35 | 3.07 |  |
| O=C1c2cc(O)ccc2-c2c(-c3ccc(OCCN4CCCCC4)cc3)nc3ccc(F)cc3c21 | 5.91 | 5.32 | 6.03 | 6.61 | 4.78 | 6 |  |
| O=C1c2cc(OCCN3CCCC3)ccc2-c2c(-c3ccc(OCCN4CCCC4)cc3)nc3ccccc3c21 | 5.31 | 6.95 | 6.15 | 3.46 | 4.03 | 3.75 |  |
| CN(C)CCCOc1ccc(-c2nc3ccccc3c3c2-c2ccc(O)cc2C3=O)cc1 | 4.61 | 6.39 | 6.82 | 5.34 | 5.59 | 5.87 |  |
| O=C1c2cc(O)ccc2-c2c(-c3ccc(OCCN4CCCC4)cc3)nc3ccccc3c21 | 3.16 | 7.05 | 6.06 | 3.4 | 4.28 | 4.33 |  |
| O=C1c2cc(OCCN3CCCCC3)ccc2-c2c(-c3ccc(OCCN4CCCCC4)cc3)nc3ccccc3c21 | 4.34 | 6.38 | 6.24 | 1.35 | 4.32 | 5.68 |  |

— ChEMBL document CHEMBL1152640, “Synthesis and antiproliferative evaluation of 6-arylindeno[1,2-c]quinoline derivatives” (Bioorg Med Chem, 2009)
